ChEMBL document CHEMBL4334549, “Functionalized Naphthalimide-4-aminoquinoline Conjugates as Promising Antiplasmodials, with Mechanistic Insights” (ACS Med Chem Lett, 2020)
Activity calls are given as the source filed them. The calls are words filed in the database; no cut-off is given here.

Experiments:
Plasmodium falciparum [1] = test: Antiplasmodial activity against D-sorbitol synchronized ring stage of chloroquine-resistant Plasmodium falciparum W2 assessed as parasite growth inhibition measured after 48 hrs by YOYO-1 dye based FACSort flow cytometry analysis; assay type: functional, organism-based; conditions: W2, 48 h
Vero = test: Cytotoxicity against African green monkey Vero cells measured after 24 hrs by resazurin dye based fluorescence assay; assay type: cell-based; conditions: Chlorocebus sabaeus
[2] = Selectivity index, ratio of IC50 for African green monkey Vero cells to IC50 for D-sorbitol synchronized ring stage of chloroquine-resistant Plasmodium falciparum W2; assay type: toxicity; conditions: read-out: Ratio IC50
Plasmodium falciparum [3] = test: Antiplasmodial activity against sorbitol synchronized CQ-resistant Plasmodium falciparum W2 assessed as parasite growth inhibition after 48 hrs by SYBR Green I-based fluorescence assay; conditions: W2, 48 h
Heme [4] = test: Binding affinity to monomeric heme assessed as binding constant in HEPES buffer in aqueous DMSO solution at pH 7.4 by UV-vis spectrophotometric titration analysis
Summary of the method: (§1)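 Monomeric hemin (12 μM) in 40% DMSO with 0.02 M HEPES, pH 7.4, was titrated with compound at 0–18 μM. The drop in the 401 nm monomeric-heme band was followed by UV-vis. Log K was obtained by nonlinear least-squares fitting of the titration curves. A DMSO solvent control was included.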

Heme [5] = test: Binding affinity to monomeric heme assessed as binding constant in MES buffer in aqueous DMSO solution at pH 5.6 by UV-vis spectrophotometric titration analysis
Summary of the method: (§2)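 Monomeric hemin (12 μM) in aqueous DMSO with 0.02 M MES, pH 5.6, was titrated with compound at 0–16 μM. Loss of the 401 nm monomeric-heme absorbance was monitored by UV-vis. Binding constant (log K) came from nonlinear least-squares fitting of the titration curves, with a DMSO solvent control.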

Plasmodium falciparum [6] = test: Potency index, ratio of chloroquine IC50 to compound IC50 for antiplasmodial activity against D-sorbitol synchronized ring stage of chloroquine-resistant Plasmodium falciparum W2 assessed as parasite growth inhibition measured after 48 hrs by YOYO-1 dye based FACSort flow cytometry analysis; assay type: functional
Heme [7] = test: Binding affinity to monomeric heme assessed as heme-compound complex formation by measuring shifting and broadening of the peaks by 1H-NMR analysis
Heme [8] = test: Binding affinity to monomeric heme assessed as heme-compound complex formation at 1:1 ratio in aqueous DMSO solution at 5 micromol by mass spectrometry analysis
Heme [9] = test: Binding affinity to monomeric heme assessed as decrease in band intensity in MES buffer in aqueous DMSO solution at pH 5.6 by UV-vis spectrophotometric titration analysis; summary of the method: as §2
Heme [10] = test: Binding affinity to monomeric heme assessed as decrease in band intensity in HEPES buffer in aqueous DMSO solution at pH 7.4 by UV-vis spectrophotometric titration analysis; summary of the method: as §1

| SMILES | IC50 (Plasmodium falciparum [1]) [µM] | IC50 (Vero) [µM] | selectivity ratio [2] | other results |
| --- | --- | --- | --- | --- |
| O=C1c2cccc3c(N4CCN(CCO)CC4)ccc(c23)C(=O)N1CCCCCCCCNc1ccnc2cc(Cl)ccc12 | 0.215 | 171 | 797 | – |
| O=C1c2cccc3c(Br)ccc(c23)C(=O)N1CCNc1ccnc2cc(Cl)ccc12 | 0.053 | 7.79 | 147 | – |
| O=C1c2cccc3c(Br)ccc(c23)C(=O)N1CCCCNc1ccnc2cc(Cl)ccc12 | 0.0533 | 13.9 | 262 | – |
| CC(C)[C@@H](C(=O)N[C@H](Cc1ccccc1)[C@@H](O)CN1CCN(Cc2ccc(Br)cc2)CC1)N1C(=O)c2ccccc2C1=O | – | – | – | IC50 (Plasmodium falciparum [3]): 3.01 µM |
| O=C1c2cccc3c(Br)ccc(c23)C(=O)N1CCCNc1ccnc2cc(Cl)ccc12 | 0.0597 | 10.7 | 179 | – |
| O=C1c2cccc3c(N4CCN(CCO)CC4)ccc(c23)C(=O)N1CCCCNc1ccnc2cc(Cl)ccc12 | 0.0201 | 31.9 | 1580 | – |
| O=C1c2cccc3c(Br)ccc(c23)C(=O)N1CCCCCCNc1ccnc2cc(Cl)ccc12 | 0.162 | 186 | 1150 | – |
| O=C1c2cccc3c(N4CCN(CCO)CC4)ccc(c23)C(=O)N1CCNc1ccnc2cc(Cl)ccc12 | 0.0411 | 45.2 | 1100 | – |
| O=C1c2cccc3c(N4CCCCC4)ccc(c23)C(=O)N1CCCCCCNc1ccnc2cc(Cl)ccc12 | 0.13 | 185 | 1420 | – |
| O=C1c2cccc3c(N4CCOCC4)ccc(c23)C(=O)N1CCCCCCNc1ccnc2cc(Cl)ccc12 | 0.0842 | 184 | – | – |
| O=C1c2cccc3cccc(c23)C(=O)N1CCCNc1ccnc2cc(Cl)ccc12 | 0.147 | 3.14 | 21.4 | – |
| O=C1c2cccc3c(N4CCOCC4)ccc(c23)C(=O)N1CCCCNc1ccnc2cc(Cl)ccc12 | 0.237 | 12.5 | 52.6 | – |
| O=C1c2cccc3cccc(c23)C(=O)N1CCCCCCNc1ccnc2cc(Cl)ccc12 | 0.39 | 218 | 560 | – |
| O=C1c2cccc3c(N4CCN(CCO)CC4)ccc(c23)C(=O)N1CCCCCCNc1ccnc2cc(Cl)ccc12 | 0.12 | 13.1 | 109 | – |
| O=C1c2cccc3c(N4CCN(CCO)CC4)ccc(c23)C(=O)N1CCCNc1ccnc2cc(Cl)ccc12 | 0.0154 | 64.8 | 4190 | log K (Heme [4]): 6.33; log K (Heme [5]): 6.06; Ratio IC50 (Plasmodium falciparum [6]): 15; Activity (Heme [7]): Active; Activity (Heme [8]): Active; Activity (Heme [9]): Active; Activity (Heme [10]): Active |
| O=C1c2cccc3c(N4CCOCC4)ccc(c23)C(=O)N1CCCCCCCCNc1ccnc2cc(Cl)ccc12 | 3.97 | 175 | 44.1 | – |
| O=C1c2cccc3c(N4CCOCC4)ccc(c23)C(=O)N1CCNc1ccnc2cc(Cl)ccc12 | 0.121 | 26.8 | 221 | – |
| O=C1c2cccc3cccc(c23)C(=O)N1CCCCCCCCNc1ccnc2cc(Cl)ccc12 | 0.357 | 206 | 576 | – |
| O=C1c2cccc3c(N4CCCCC4)ccc(c23)C(=O)N1CCCCCCCCNc1ccnc2cc(Cl)ccc12 | 0.438 | 176 | 401 | – |
| O=C1OC(=O)c2cccc3cccc1c23 [1,8-NAPHTHALIC ANHYDRIDE] | > 10 | 505 | – | – |
| O=C1c2cccc3c(N4CCOCC4)ccc(c23)C(=O)N1CCCNc1ccnc2cc(Cl)ccc12 | 0.0669 | 69 | 1030 | – |
| O=C1c2cccc3c(N4CCCCC4)ccc(c23)C(=O)N1CCNc1ccnc2cc(Cl)ccc12 | 0.149 | 126 | 851 | – |
| O=C1c2cccc3cccc(c23)C(=O)N1CCNc1ccnc2cc(Cl)ccc12 | 0.056 | 249 | 4440 | – |
| O=C1OC(=O)c2ccc(Br)c3cccc1c23 | > 10 | 361 | – | – |
| O=C1c2cccc3cccc(c23)C(=O)N1CCCCNc1ccnc2cc(Cl)ccc12 | 0.0407 | 7.58 | 186 | – |
| O=C1c2cccc3c(N4CCCCC4)ccc(c23)C(=O)N1CCCCNc1ccnc2cc(Cl)ccc12 | 0.0961 | 33.8 | 352 | – |
| O=C1c2cccc3c(Br)ccc(c23)C(=O)N1CCCCCCCCNc1ccnc2cc(Cl)ccc12 | 0.562 | 177 | 315 | – |
| O=C1c2cccc3c(N4CCCCC4)ccc(c23)C(=O)N1CCCNc1ccnc2cc(Cl)ccc12 | 0.0512 | 200 | 3910 | – |
